Tests used:
[1] = tested on: Ishikawa; assay: Relative stimulation of alkaline phosphatase (AlkP) activity in Ishikawa cells; assay type: functional, Homo sapiens
Procedure, shortened: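 Ishikawa cells in phenol red-free medium with charcoal-stripped bovine serum, exposed for 3 days to steroid over at least 6 orders of magnitude of concentration. Cells were freeze-thawed, then given 5 mM p-nitrophenyl phosphate at pH 9.8, read kinetically at 405 nm. RSA = (1/EC50 analogue)/(1/EC50 E2) × 100. At least three experiments in duplicate.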

[2] = tested on: esterase (Rattus norvegicus); assay: Relative hydrolytic activity against esterase in rat hepatic microsomes; settings: Liver

| SMILES | RSA [1] | RHA [2] |
| --- | --- | --- |
| CC(C)OC(=O)[C@@H]1C[C@H]2[C@@H]3CCc4cc(O)ccc4[C@H]3CC[C@]2(C)[C@H]1O | 0.1 | – |
| C[C@]12CC[C@@H]3c4ccc(O)cc4CC[C@H]3[C@@H]1CCC2=O [ESTRONE] | 7 | – |
| COC(=O)CC[C@@H]1C[C@H]2[C@@H]3CCc4cc(O)ccc4[C@H]3CC[C@]2(C)[C@H]1O | 0 | 910 |
| COC(=O)C[C@@H]1C[C@H]2[C@@H]3CCc4cc(O)ccc4[C@H]3CC[C@]2(C)[C@H]1O | 0.5 | 340 |
| C[C@]12CC[C@@H]3c4ccc(O)cc4CC[C@H]3[C@@H]1C[C@@H](CCC(=O)O)[C@@H]2O | 0 | – |
| C[C@]12CC[C@@H]3c4ccc(O)cc4CC[C@H]3[C@@H]1C[C@@H](CC(=O)O)[C@@H]2O | 0 | – |
| CCOC(=O)C[C@@H]1C[C@H]2[C@@H]3CCc4cc(O)ccc4[C@H]3CC[C@]2(C)[C@H]1O | 0.3 | 700 |
